E-sel inducer – E-selectin induction on HUVECs | HUVEC E-selectin immunofluorescence imaging; normalized: neutral wells 0, TNF-alpha wells 100 | activation, % at 7.58 µM | 260,000 tested, 0.37% active;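 active = mean E-selectin-positive cell signal at least 10% of the positive control, reached in at least 60% of replicates, without over 20% cell loss; inconclusive = no rule given, readout overlaps actives, possibly toxicity-flagged; inactive = the rest, including those meeting only one limit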
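Test system – human umbilical vein endothelial cells (HUVEC), E-selectin induction · Input – 3,000 HUVEC seeded per well · Buffer or medium – EGM-2, gelatin · Compound dosing – single-point compound dose · Detection – immunofluorescence imaging · Measure – percent E-selectin-positive cells · Controls – TNF-alpha high, DMSO low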
Ecoli rRNA inh – inhibits bacterial ribosomal RNA function over humanized ribosomes; E. coli WT GFP vs humanized-ribosome RFP mutants, fluorescence, 24 h; stronger effect = lower value; DMSO median 0, no signal -100; GFP signal change (wild-type ribosome), % (no concentration beside the values); 350,000 tested, 1.6% active;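 active = significant combined selectivity score with lowered wild-type GFP, culture density cut under 30%, mutant RFP and density less affected; inactive = any of these conditions unmet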
GSIS activator – primary screen for activators of insulin secretion dependent on glucose, INS-1E cells, GLuc reporter luminescence; AID 743287; activation, % at 16.6 µM; INS-1E GLuc reporter insulin secretion, 2-3 h; 370,000 tested, 0.61% active;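 active = lowest replicate activation of at least 40%, so every replicate reaches that level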;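 note: 0% = median of neutral control wells and 100% = median of IBMX positive control wells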
RAD54 inh – inhibitors of human RAD54 branch migration; RAD54 Holliday junction branch migration, FAM/BHQ fluorescence; 360,000 tested, 0.14% active; inhibition, % at 10.4 µM;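 active = mean normalized replicate activity at least 40 and at least half of replicates scoring 40 or more; inconclusive = only one of the two criteria met; inactive = mean below 40 and under half of replicates reaching 40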;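 note: 0% = median of neutral control wells and 100% = median of positive control wells; inhibitors cause a drop in the FAM fluorescence signal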
AF4-AF9 inh – MLL-AF4/AF9 protein interaction inhibition. AlphaScreen, biotin-AF4 peptide binding to FLAG-AF9. inhibition, % at 10 µM. 350,000 tested, 0.47% active. AID 651704;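 active = every replicate reaching a set inhibition limit, whatever the replicate mean, cut at about 25% in these data; inconclusive = mean inhibition reaches that limit but some replicates miss it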;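 note: 0% = plate neutral control median and 100% = total signal loss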
Target sequence (P42568 whole entry, looked up): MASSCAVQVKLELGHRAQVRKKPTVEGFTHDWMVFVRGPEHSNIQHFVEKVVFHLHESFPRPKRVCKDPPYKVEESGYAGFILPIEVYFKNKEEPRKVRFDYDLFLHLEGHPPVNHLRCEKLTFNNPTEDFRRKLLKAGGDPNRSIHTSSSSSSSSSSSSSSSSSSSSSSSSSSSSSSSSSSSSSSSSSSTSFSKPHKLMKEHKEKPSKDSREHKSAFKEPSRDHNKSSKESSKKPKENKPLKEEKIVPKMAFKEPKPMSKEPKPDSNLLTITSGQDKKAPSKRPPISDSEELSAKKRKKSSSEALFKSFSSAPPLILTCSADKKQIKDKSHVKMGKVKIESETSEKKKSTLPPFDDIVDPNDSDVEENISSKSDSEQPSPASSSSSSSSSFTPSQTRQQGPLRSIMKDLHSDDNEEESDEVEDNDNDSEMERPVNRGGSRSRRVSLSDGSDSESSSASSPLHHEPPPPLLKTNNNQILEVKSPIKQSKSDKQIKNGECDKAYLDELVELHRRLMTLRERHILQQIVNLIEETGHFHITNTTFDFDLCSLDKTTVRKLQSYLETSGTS
RAD52 inh – blocks human RAD52 DNA annealing | P43351 | recombinant RAD52 DNA annealing, FRET fluorescence | inhibition, % at 18.7 µM | 360,000 tested, 0.46% active | AID 651710;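 active = every replicate showing at least 50% inhibition; inconclusive = mean inhibition at least 50% but not in every replicate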
The depositor's hits bear a star; i = inactive; ? = inconclusive; · = no result shown; ! = a repeat was not active. Only some compounds are listed: those with a hit (about 2.6% of all), similar ones and a draw of the others.

SMILES | E-sel inducer | Ecoli rRNA inh | GSIS activator | RAD54 inh | AF4-AF9 inh | RAD52 inh
CC(C)NC(=O)N(C)C[C@H]1Oc2ccc(NS(=O)(=O)c3cccs3)cc2C(=O)N([C@H](C)CO)C[C@H]1C | -1.1 | -3.5 | 9.6 | · | · | ·
CC(C)NC(=O)N(C)C[C@H]1Oc2cc(C#C[C@H](C)O)ccc2S(=O)(=O)N([C@H](C)CO)C[C@H]1C | 0.8 | 0.5 | 5.1 | · | · | ·
C[C@@H]1CN([C@@H](C)CO)C(=O)c2cc(NC(=O)Nc3cccc4ccccc34)ccc2O[C@@H](C)CCCCO[C@H]1CN(C)CC1CCCCC1 | 0.9 | -1.2 | -28.9 | -1.2 | 0.3 | -22.0
Cc1ccc(NC(=O)c2ccncc2)cc1S(=O)(=O)N(C)C | · | 10.1 | 2.8 | -2.8 | -49.2 | -20.3
NC(=O)c1ncn([C@@H]2O[C@H](C(=O)N[C@H](Cc3c[nH]c4ccccc34)C(=O)O)[C@@H](O)[C@H]2O)n1 | -0.2 | 32.6 | · | · | · | -9.6
CN(CC(=O)Nc1cccc(F)c1)C(=O)CCCc1c[nH]c2ccccc12 | 0.5 | -26.4* | -31.6 | -6.0 | 6.0 | -7.1
O=C1O[C@@H](c2ccccc2)[C@@H](c2ccccc2)N2[C@@H](c3ccc(OCCO)cc3)[C@]3(C(=O)Nc4ccc(C#CCCO)cc43)[C@@H](C(=O)N3CCN(c4ncccn4)CC3)[C@H]12 | · | · | · | -0.8 | 0.7 | 51.9*
CON(C)C(=O)CC1(CN(Cc2ccccc2)C(=O)OC(C)(C)C)CCCCC1 | -0.1 | -21.1 | 3.3 | -8.1 | -13.5 | -4.3
COCC(=O)N(C)C[C@@H]1Oc2cc(-c3ccncc3)ccc2S(=O)(=O)N([C@H](C)CO)C[C@H]1C | 0.0 | 3.5 | 10.7 | -2.5 | -1.8 | -4.2
Cc1ccc(NC(=O)c2ccc(Br)o2)cc1S(=O)(=O)N(C)C | -0.3 | -21.4* | 2.1 | · | 0.3 | -38.4
Cc1nc(N2CCCCC2)sc1C(=O)c1cccc([N+](=O)[O-])c1 | 0.9 | -6.2 | 29.4 | · | 20.8 | -6.6
CC(C)CC#Cc1ccc([C@@H]2[C@H](CO)N3CCCCN(C(=O)c4ccc5c(c4)OCO5)C[C@@H]23)cc1 | 0.1 | -56.0 | -19.4 | -6.0 | 15.2 | 57.9*
Cn1c(O)c(C2=c3ccccc3=NC2=O)[nH]c1=S | · | · | 4.3 | · | · | ·
Cc1[nH]c2ccccc2c1/C=N/Nc1ccccc1[N+](=O)[O-] | -0.1 | -20.3* | -25.4 | · | 50.3* | -0.8
O=[N+]([O-])c1ccc(Cc2ccccn2)cc1 | -0.1 | -3.2 | -0.8 | -3.8 | 0.0 | -0.6
CCOC(=O)c1ccc2c(c1)nc(SCC(=O)c1cc3ccccc3o1)n2CC | · | · | -10.8 | -6.1 | · | ·
COC(=O)c1ccc(COc2ccc(/C=N/NC(N)=S)cc2)o1 | · | -28.6* | -1.2 | 0.6 | 1.9 | -25.7
C[C@@H]1CN([C@@H](C)CO)C(=O)Cc2cc(NC(=O)Nc3ccc(F)cc3)ccc2O[C@H]1CN(C)Cc1ccncc1 | -12.8 | 0.7 | -10.5 | 4.2 | -0.8 | 25.0
CC(NCCC1(Cc2ccccc2Cl)CCOC(C)(C)C1)c1cccs1 (centres undefined) | -0.2 | -38.8* | · | -3.4 | 3.9 | -14.6
CCOC(=O)C1Nc2ccccc2C2C(O)C(O)CC12 (centres undefined) | -0.1 | 9.6 | -8.9 | i | 26.3* | -378.3
COc1ccc(C2=Nn3c(nnc3-c3ccccc3OC)SC2)cc1OCC1CC1 | 0.0 | -27.3* | 49.8* | 1.9 | 2.7 | -20.2
C[C@H](CO)N1C[C@H](C)[C@@H](CN(C)Cc2ccc(Cl)c(Cl)c2)Oc2ccc(NC(=O)Nc3cccc4ccccc34)cc2CC1=O | -0.1 | 5.0 | -0.6 | -4.7 | 2.1 | 53.5*
C[C@H](CO)N1C[C@H](C)[C@@H](CN(C)S(=O)(=O)c2cccs2)Oc2c(NC(=O)CCCN(C)C)cccc2C1=O | · | 0.2 | -6.3 | · | · | ·
CCCc1nnc2n1N=C(c1ccc(OC)c(OC)c1)CS2 | · | -5.1 | 106.3* | · | -3.7 | -10.6
COc1ccc(C(=O)O/N=C(\N)c2ccc(OC)c(OC)c2)cc1 | -0.1 | -3.6 | 44.8* | -22.7 | -2.6 | -12.0
SMILES | E-sel inducer | Ecoli rRNA inh | GSIS activator | RAD54 inh | AF4-AF9 inh | RAD52 inh
C[C@@H]1CN([C@H](C)CO)C(=O)c2cc(NC(=O)c3ccncc3)ccc2O[C@@H](C)CCCCO[C@H]1CN(C)C(=O)c1ccccc1 | 0.0 | -1.5 | 5.8 | · | · | ·
Cc1ccc(NC(=O)Cn2c(CCC(=O)O)ccc2-c2ccc(Cl)cc2)cc1 | · | -24.8* | -22.9 | -5.8 | -2.1 | -37.2
CN1C(=O)C(CC(=O)NCCc2ccccc2)N(NC(=O)c2cccc(F)c2)C1=S (centres undefined) | ? | -16.2* | 0.8 | -5.3 | 2.0 | -21.8
CCN1CCN(C2=C(NS(=O)(=O)c3ccc(C)cc3)C(=O)c3ccccc3C2=O)CC1 | · | -18.5* | -5.5 | -5.3 | 13.7 | -24.0
Cn1c2ccccc2c(=O)c2c(=O)n(Cc3ccco3)c(-c3ccc(F)cc3)nc21 | 0.4 | -38.0* | -13.5 | -7.0 | -10.3 | -10.7
CC1(C)Cc2c(c(N3CCOCC3)nc3sc4c(NCCN)ncnc4c23)CO1 | · | -3.9 | 52.2* | · | 6.4 | 0.1
COc1ccc(-c2ccc(C3[C@@H]4CN(Cc5cccc(OC)c5)C[C@H]3N4)cc2)cc1 (some centres undefined) | -0.2 | -55.8 | 51.0*! | · | 10.5 | 66.9*
Cc1cccn2c(=O)c3cc(C(=O)NCc4ccco4)c(=N)n(CCOCCO)c3nc12 | · | · | · | 73.3* | · | ·
COc1cc(CNCc2ccccn2)ccc1OCc1cccc(Cl)c1 | · | -41.2* | 5.2 | 2.1 | 18.3 | 0.0
COc1cccc(CNC(=O)C[C@@H]2C=C[C@H](NC(=O)C3CCC3)[C@H](CO)O2)c1 | 1.9 | 1.0 | 17.5 | 1.2 | -0.2 | -15.2
CSCCC(NC(=O)c1ccccc1)C(=O)NCCCSc1ccccc1 (centres undefined) | · | -22.7* | -18.9 | -6.6 | 1.0 | 3.2
CC(=O)Nc1ccc(-c2csc(N/N=C(/C)c3ccccc3)n2)cc1 | · | -8.2 | · | · | 7.2 | -3.6
COCCNC(=O)c1noc2c1CCc1cc(OC)ccc1-2 | · | · | · | -7.4 | · | ·
COc1ccccc1Nc1nnc(SCC(=O)NC(=O)Nc2ccc3c(c2)OCCO3)s1 | -0.1 | · | 80.7* | · | · | ·
O=C(COc1ccc(S(=O)(=O)N2CCCC2)cc1)NCCC1=CCCCC1 | · | -20.2* | -31.2 | 2.5 | -2.7 | -9.9
COc1ccccc1-c1ccc([C@@H]2[C@H](CO)N(CC3CC3)C23CN(S(C)(=O)=O)C3)cc1 | 0.0 | -10.3 | 3.8 | · | 1.5 | -7.2
NC(=O)C1(C(=O)O)OC1(c1ccc(Cl)cc1)c1ccccc1Cl (centres undefined) | -0.2 | 1.5 | · | -3.4 | -1.3 | -2.7
Cc1cc(S(=O)(=O)c2ccc([N+](=O)[O-])cn2)ccc1Br | 2.6 | 7.3 | 14.6 | · | -1.4 | 16.9
O=C(CN1CCCC1)Nc1ccccc1Sc1ccc(Cl)cc1 | 8.9 | -42.2* | -18.8 | · | 2.9 | -2.2
COc1ccc2c3c([nH]c2c1)[C@H](CO)NCC31CCN(C(=O)Nc2ccc(F)cc2)CC1 | · | -2.8 | 2.4 | · | · | ·
COCC(=O)Nc1ccc2c(c1)C(=O)N(C)[C@@H]1CC[C@@H](CC(=O)NCc3ccc(OC)cc3)O[C@H]1CO2 | 0.2 | -1.9 | 1.5 | -0.7 | · | ·
O=C(Cc1n[nH]c(=O)c2ccccc12)OCC(=O)N(Cc1ccccc1)Cc1ccccc1 | -2.7 | -23.8* | 25.3 | -4.6 | -39.1 | -29.7
COc1cccc(-c2cccc(-c3nc(C(=O)Nc4ccc(-c5ccccc5)cc4)cc4c3[C@@H](CCO)N(S(=O)C(C)(C)C)C4)c2)c1 (some centres undefined) | 35.7* | 6.2 | 6.3 | · | -2.2 | -59.4
CNc1nc(Oc2ccc3sc(C)nc3c2)c2sccc2n1 | 0.7 | -59.4 | 25.7 | 2.5 | 0.5 | -2.3

Screening data as filed in PubChem BioAssay.
